Measurements from ChEMBL document CHEMBL2424622, “Development of amino-pyrimidine inhibitors of c-Jun N-terminal kinase (JNK): kinase profiling guided optimization of a 1,2,3-benzotriazole lead” (Bioorg Med Chem Lett, 2013).

Experiments:
[1] = biological target: Cytochrome P450 2C9 (Homo sapiens, UniProt P11712); assay: Inhibition of CYP2C9 (unknown origin); assay type: ADME
[2] = biological target: Calcium/calmodulin-dependent protein kinase type 1 (Homo sapiens, UniProt Q14012); assay: Binding affinity to CAMK1 (unknown origin)
Chain of Calcium/calmodulin-dependent protein kinase type 1 (Q14012 whole entry): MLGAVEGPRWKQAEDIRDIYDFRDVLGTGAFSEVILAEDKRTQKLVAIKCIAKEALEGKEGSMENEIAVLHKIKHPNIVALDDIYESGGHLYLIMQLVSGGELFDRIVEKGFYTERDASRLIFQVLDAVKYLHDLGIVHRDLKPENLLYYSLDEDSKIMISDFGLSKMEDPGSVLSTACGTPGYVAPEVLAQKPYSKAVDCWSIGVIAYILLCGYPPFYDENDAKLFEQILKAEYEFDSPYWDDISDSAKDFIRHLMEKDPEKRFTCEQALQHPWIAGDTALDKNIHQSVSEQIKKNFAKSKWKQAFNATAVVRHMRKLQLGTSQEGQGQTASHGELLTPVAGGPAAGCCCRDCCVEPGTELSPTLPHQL

[3] = biological target: Glycogen synthase kinase-3 beta (Homo sapiens, UniProt P49841); assay: Binding affinity to GSK3B (unknown origin)
[4] = biological target: Death-associated protein kinase 2 (Homo sapiens, UniProt Q9UIK4); assay: Binding affinity to DAPK2 (unknown origin)
[5] = biological target: MAP kinase p38 (Homo sapiens, UniProt O15264+Q15759+Q16539+P53778); assay: Inhibition of p38 (unknown origin)-dependent HSP27 phosphorylation by cell-based assay
[6] = test system: Rattus norvegicus; assay: Cmax in Hanover-Wistar rat at 0.5 mg/kg, iv; assay type: ADME, organism-based; set-up: dose 0.5 mg/kg, route intravenous; details: in vivo
[7] = biological target: Serine/threonine-protein kinase DCLK3 (Homo sapiens, UniProt Q9C098); assay: Binding affinity to DCAMKL3 (unknown origin)
Chain of Serine/threonine-protein kinase DCLK3 (Q9C098 whole entry): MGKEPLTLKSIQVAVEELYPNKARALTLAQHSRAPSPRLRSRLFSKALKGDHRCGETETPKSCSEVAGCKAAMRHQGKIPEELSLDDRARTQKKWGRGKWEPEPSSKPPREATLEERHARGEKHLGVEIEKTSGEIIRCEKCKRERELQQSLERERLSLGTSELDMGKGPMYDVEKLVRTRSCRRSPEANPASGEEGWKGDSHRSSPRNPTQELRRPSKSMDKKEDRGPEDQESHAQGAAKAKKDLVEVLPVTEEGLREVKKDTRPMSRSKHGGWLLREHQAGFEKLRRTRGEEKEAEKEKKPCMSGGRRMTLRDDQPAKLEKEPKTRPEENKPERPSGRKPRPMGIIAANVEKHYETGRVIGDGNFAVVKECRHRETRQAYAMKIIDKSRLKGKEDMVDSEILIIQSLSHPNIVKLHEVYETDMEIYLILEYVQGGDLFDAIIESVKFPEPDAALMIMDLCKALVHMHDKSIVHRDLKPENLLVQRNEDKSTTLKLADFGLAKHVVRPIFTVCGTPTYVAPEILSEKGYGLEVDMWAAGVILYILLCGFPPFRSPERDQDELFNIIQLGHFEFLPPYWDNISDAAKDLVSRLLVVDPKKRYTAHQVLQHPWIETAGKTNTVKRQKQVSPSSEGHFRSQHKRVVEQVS

[8] = biological target: Dual specificity mitogen-activated protein kinase kinase 4 (Homo sapiens, UniProt P45985); assay: Binding affinity to MEK4 (unknown origin)
[9] = biological target: Mitogen-activated protein kinase 15 (Homo sapiens, UniProt Q8TD08); assay: Binding affinity to ERK8 (unknown origin)
[10] = Oral bioavailability in Hanover-Wistar rat at 2 mg/kg; assay type: ADME, organism-based; details: in vivo
[11] = biological target: Death-associated protein kinase 3 (Homo sapiens, UniProt O43293); assay: Binding affinity to DAPK3 (unknown origin)
Chain of Death-associated protein kinase 3 (O43293 whole entry): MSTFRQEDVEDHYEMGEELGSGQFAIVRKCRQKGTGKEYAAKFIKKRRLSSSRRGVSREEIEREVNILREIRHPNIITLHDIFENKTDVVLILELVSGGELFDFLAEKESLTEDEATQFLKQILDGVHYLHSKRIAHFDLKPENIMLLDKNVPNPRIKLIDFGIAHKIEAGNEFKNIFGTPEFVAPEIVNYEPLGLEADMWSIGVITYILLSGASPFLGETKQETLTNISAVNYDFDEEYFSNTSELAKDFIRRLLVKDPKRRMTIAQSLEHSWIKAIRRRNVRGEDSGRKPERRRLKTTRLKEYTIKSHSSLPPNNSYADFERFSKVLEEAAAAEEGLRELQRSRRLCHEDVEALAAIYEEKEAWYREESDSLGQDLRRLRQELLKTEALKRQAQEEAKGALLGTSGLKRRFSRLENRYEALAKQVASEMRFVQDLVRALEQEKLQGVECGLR

[12] = AUC (0 to infinity) in Hanover-Wistar rat at 20 mg/kg, po; assay type: ADME, organism-based; set-up: time infinity, dose 20 mg/kg, route oral; details: plasma
[13] = biological target: Mitogen-activated protein kinase 14 (Homo sapiens, UniProt Q16539); assay: Binding affinity to p38-alpha (unknown origin)
[14] = biological target: Serine/threonine-protein kinase Nek5 (Homo sapiens, UniProt Q6P3R8); assay: Binding affinity to NEK5 (unknown origin)
Chain of Serine/threonine-protein kinase Nek5 (Q6P3R8 whole entry, the tested form may be a part): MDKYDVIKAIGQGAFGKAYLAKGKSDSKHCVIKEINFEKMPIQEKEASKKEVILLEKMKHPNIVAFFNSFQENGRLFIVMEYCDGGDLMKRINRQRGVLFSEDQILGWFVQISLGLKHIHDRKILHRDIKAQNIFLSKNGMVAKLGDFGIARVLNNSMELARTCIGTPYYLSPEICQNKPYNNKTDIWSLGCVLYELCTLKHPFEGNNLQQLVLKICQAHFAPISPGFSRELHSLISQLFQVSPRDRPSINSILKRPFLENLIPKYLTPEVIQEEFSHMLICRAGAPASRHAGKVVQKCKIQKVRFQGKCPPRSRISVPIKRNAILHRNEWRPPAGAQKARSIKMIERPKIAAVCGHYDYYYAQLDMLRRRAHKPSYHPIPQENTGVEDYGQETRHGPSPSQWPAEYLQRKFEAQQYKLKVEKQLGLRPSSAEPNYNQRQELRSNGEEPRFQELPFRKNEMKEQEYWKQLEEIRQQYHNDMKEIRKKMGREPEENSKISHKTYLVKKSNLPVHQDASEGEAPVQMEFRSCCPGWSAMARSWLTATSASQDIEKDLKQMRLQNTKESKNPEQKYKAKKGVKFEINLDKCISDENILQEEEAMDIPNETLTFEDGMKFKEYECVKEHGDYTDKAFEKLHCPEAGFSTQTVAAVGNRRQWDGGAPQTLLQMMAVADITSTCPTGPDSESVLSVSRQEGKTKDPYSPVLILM

[15] = biological target: LIM domain kinase 2 (Homo sapiens, UniProt P53671); assay: Binding affinity to LIMK2 (unknown origin)
[16] = biological target: Mitogen-activated protein kinase 10 (Homo sapiens, UniProt P53779); assay: Binding affinity to JNK3 (unknown origin)
[17] = biological target: Glycogen synthase kinase-3 alpha (Homo sapiens, UniProt P49840); assay: Binding affinity to GSK3A (unknown origin)
[18] = AUC (0 to infinity) in Hanover-Wistar rat at 2 mg/kg, po; assay type: ADME, organism-based; set-up: time infinity, dose 2 mg/kg, route oral; details: plasma
[19] = biological target: NUAK family SNF1-like kinase 2 (Homo sapiens, UniProt Q9H093); assay: Binding affinity to SNARK (unknown origin)
[20] = Fraction unbound in human plasma; assay type: ADME, cell-free
[21] = biological target: Cyclin-dependent kinase 7 (Homo sapiens, UniProt P50613); assay: Binding affinity to CDK7 (unknown origin)
[22] = Clearance in Hanover-Wistar rat at 0.5 mg/kg, iv; assay type: ADME, organism-based; set-up: dose 0.5 mg/kg, route intravenous; details: in vivo
[23] = biological target: Mitogen-activated protein kinase 7 (Homo sapiens, UniProt Q13164); assay: Binding affinity to ERK5 (unknown origin)
Chain of Mitogen-activated protein kinase 7 (Q13164 whole entry): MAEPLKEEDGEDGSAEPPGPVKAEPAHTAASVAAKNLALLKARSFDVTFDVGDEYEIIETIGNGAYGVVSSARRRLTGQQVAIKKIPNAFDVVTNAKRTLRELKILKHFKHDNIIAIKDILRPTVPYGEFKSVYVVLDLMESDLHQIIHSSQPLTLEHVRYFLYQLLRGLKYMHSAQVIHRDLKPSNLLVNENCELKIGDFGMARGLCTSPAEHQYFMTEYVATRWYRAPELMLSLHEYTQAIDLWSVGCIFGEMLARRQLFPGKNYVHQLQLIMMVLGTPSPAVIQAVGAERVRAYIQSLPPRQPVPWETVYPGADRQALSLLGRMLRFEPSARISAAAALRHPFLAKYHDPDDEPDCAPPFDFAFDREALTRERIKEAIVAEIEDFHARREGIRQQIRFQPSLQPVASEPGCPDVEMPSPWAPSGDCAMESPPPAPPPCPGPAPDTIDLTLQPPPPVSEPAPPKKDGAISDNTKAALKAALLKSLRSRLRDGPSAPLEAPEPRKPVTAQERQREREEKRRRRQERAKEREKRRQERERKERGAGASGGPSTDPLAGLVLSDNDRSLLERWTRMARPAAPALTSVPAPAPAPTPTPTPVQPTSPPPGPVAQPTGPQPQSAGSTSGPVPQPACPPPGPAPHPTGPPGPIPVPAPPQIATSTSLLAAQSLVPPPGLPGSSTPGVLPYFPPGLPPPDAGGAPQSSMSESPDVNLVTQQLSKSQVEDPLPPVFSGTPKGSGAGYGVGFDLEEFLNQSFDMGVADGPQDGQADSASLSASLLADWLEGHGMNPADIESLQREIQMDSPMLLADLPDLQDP

[24] = biological target: Myosin light chain kinase family member 4 (Homo sapiens, UniProt Q86YV6); assay: Binding affinity to SgK085 (unknown origin)
Chain of Myosin light chain kinase family member 4 (Q86YV6 whole entry): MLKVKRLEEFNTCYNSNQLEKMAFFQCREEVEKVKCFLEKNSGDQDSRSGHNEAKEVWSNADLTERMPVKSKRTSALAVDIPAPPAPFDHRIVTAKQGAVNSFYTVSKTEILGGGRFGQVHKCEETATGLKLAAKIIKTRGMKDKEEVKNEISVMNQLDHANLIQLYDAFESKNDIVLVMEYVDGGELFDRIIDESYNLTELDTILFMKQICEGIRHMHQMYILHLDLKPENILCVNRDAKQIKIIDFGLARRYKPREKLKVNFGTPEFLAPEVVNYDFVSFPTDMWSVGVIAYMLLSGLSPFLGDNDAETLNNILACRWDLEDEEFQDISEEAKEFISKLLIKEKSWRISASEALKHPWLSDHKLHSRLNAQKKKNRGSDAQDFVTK

[25] = test system: Rattus norvegicus; assay: Cmax in Hanover-Wistar rat at 2 mg/kg, po; assay type: ADME, organism-based; set-up: dose 2 mg/kg, route oral; details: in vivo
[26] = biological target: Dual specificity mitogen-activated protein kinase kinase 6 (Homo sapiens, UniProt P52564); assay: Binding affinity to MEK6 (unknown origin)
[27] = biological target: LIM domain kinase 1 (Homo sapiens, UniProt P53667); assay: Binding affinity to LIMK1 (unknown origin)
Chain of LIM domain kinase 1 (P53667 whole entry, the tested form may be a part): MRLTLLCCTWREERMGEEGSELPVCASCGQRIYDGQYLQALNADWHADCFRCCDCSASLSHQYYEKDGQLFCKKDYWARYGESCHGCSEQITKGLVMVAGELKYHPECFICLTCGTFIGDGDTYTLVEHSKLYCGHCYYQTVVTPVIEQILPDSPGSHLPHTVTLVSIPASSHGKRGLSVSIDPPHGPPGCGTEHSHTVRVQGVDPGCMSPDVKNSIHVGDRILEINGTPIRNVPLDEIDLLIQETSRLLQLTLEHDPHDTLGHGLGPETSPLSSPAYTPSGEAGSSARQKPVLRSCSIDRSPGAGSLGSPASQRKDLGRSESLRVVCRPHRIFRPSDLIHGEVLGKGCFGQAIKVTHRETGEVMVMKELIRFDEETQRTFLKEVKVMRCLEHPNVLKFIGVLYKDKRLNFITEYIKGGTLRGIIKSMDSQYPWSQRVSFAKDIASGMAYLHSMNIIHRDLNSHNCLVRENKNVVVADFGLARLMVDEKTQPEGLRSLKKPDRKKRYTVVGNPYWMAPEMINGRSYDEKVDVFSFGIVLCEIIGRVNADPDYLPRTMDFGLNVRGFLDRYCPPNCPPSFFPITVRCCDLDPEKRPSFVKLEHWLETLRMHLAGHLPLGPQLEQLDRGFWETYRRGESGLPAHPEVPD

[28] = biological target: Citron Rho-interacting kinase (Homo sapiens, UniProt O14578); assay: Binding affinity to CIT (unknown origin)
[29] = biological target: Serine/threonine-protein kinase Nek1 (Homo sapiens, UniProt Q96PY6); assay: Binding affinity to NEK1 (unknown origin)
[30] = AUC (0 to infinity) in Hanover-Wistar rat at 0.5 mg/kg, iv; assay type: ADME, organism-based; set-up: dose 0.5 mg/kg, route intravenous, time infinity; details: plasma
[31] = biological target: Mitogen-activated protein kinase 9 (Homo sapiens, UniProt P45984); assay: Binding affinity to JNK2 (unknown origin)
Chain of Mitogen-activated protein kinase 9 (P45984 whole entry): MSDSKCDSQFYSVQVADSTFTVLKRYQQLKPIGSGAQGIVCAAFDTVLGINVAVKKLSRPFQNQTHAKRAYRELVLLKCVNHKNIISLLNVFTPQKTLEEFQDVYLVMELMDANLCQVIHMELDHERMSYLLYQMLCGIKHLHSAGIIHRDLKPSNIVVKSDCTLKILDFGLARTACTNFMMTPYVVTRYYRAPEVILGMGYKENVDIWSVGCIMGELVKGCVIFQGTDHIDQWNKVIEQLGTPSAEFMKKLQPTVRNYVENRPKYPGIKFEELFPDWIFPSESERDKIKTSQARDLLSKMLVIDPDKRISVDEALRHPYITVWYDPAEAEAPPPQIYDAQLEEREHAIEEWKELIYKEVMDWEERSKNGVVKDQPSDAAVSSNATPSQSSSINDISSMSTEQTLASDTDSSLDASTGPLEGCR

[32] = biological target: Cyclin-dependent kinase 11B (Homo sapiens, UniProt P21127); assay: Binding affinity to CDC2L1 (unknown origin)
[33] = biological target: Mitogen-activated protein kinase 8 (Homo sapiens, UniProt P45983); assay: Binding affinity to JNK1 (unknown origin)
Chain of Mitogen-activated protein kinase 8 (P45983 whole entry): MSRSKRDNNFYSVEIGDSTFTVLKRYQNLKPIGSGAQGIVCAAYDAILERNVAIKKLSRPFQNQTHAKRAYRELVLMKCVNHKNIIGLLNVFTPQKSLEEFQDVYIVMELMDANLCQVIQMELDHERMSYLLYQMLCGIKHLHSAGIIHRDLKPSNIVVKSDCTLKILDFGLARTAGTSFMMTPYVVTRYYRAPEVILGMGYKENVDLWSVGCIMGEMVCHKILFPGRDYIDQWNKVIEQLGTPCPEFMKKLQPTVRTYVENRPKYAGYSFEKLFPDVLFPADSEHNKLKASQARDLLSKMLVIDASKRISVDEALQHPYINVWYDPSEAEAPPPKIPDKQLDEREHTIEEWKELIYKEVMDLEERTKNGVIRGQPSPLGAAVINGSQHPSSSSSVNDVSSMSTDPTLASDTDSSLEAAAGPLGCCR

[34] = Intrinsic permeability from apical to basolateral side in human Caco2 cells at 10 uM; assay type: ADME, cell-based; details: Caco-2, read-out: permeability
[35] = biological target: Mitogen-activated protein kinase 6 (Homo sapiens, UniProt Q16659); assay: Binding affinity to ERK3 (unknown origin)
[36] = biological target: Serine/threonine-protein kinase 16 (Homo sapiens, UniProt O75716); assay: Binding affinity to STK16 (unknown origin)
[37] = Clearance in human liver microsomes; assay type: ADME, Microsome; details: read-out: CLH
How it was run: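 Intrinsic clearance was measured in vitro in human liver microsomes and expressed per mg microsomal protein.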

[38] = biological target: Death-associated protein kinase 1 (Homo sapiens, UniProt P53355); assay: Binding affinity to DAPK1 (unknown origin)
[39] = biological target: Mitogen-activated protein kinase 4 (Homo sapiens, UniProt P31152); assay: Binding affinity to ERK4 (unknown origin)
[40] = test system: Rattus norvegicus; assay: Cmax in Hanover-Wistar rat at 20 mg/kg, po; assay type: ADME, organism-based; set-up: dose 20 mg/kg, route oral; details: in vivo
[41] = biological target: Interferon-induced, double-stranded RNA-activated protein kinase (Homo sapiens, UniProt P19525); assay: Binding affinity to PRKR (unknown origin)
[42] = biological target: Platelet-derived growth factor receptor beta (Homo sapiens, UniProt P09619); assay: Binding affinity to PDGFRB (unknown origin)
[43] = Intrinsic clearance in human liver microsomes measured per mg of protein; assay type: ADME, Microsome; details: read-out: CLH
[44] = biological target: Serine/threonine-protein kinase 17A (Homo sapiens, UniProt Q9UEE5); assay: Binding affinity to DRAK1 (unknown origin)
[45] = biological target: Dual specificity protein kinase TTK (Homo sapiens, UniProt P33981); assay: Binding affinity to TTK (unknown origin)
[46] = biological target: eIF-2-alpha kinase GCN2 (Homo sapiens, UniProt Q9P2K8, S808G); assay: Binding affinity to GCN2 kinase domain 2 S808G mutant (unknown origin)
[47] = biological target: MAP kinase-interacting serine/threonine-protein kinase 1 (Homo sapiens, UniProt Q9BUB5); assay: Binding affinity to MKNK1 (unknown origin)
[48] = biological target: Serine/threonine-protein kinase 24 (Homo sapiens) (UniProt Q9Y6E0); assay: Competitive binding affinity to STK24 (unknown origin) at 10 uM in presence of ATP relative to control
[49] = biological target: Serine/threonine-protein kinase 25 (Homo sapiens) (UniProt O00506); assay: Competitive binding affinity to STK25 (unknown origin) at 10 uM in presence of ATP relative to control
[50] = biological target: Serine/threonine-protein kinase SIK2 (Homo sapiens) (UniProt Q9H0K1); assay: Competitive binding affinity to QIK (unknown origin) at 10 uM in presence of ATP relative to control

## O[C@H]1CC[C@H](Nc2nccc(-n3nnc4ccccc43)n2)CC1
[1]
  IC50: 0.0078 µM

## CS(=O)(=O)CCCOc1cccc2c1ccn2-c1ccnc(N[C@H]2CC[C@H](C(=O)N3CCC(O)CC3)CC2)n1
[2]
  Kd: 4.3 µM
[3]
  Kd: 5.4 µM
[4]
  Kd: 1.3 µM
[5]
  IC50: > 30 µM
[6]
  Cmax: 2670 ng/mL
[7]
  Kd: 1.8 µM
[8]
  Kd: 0.39 µM
[9]
  Kd: 0.65 µM
[10]
  bioavailability: 7%
[11]
  Kd: 0.88 µM
[12]
  AUC(0-inf): 9330 ng·h/mL
[13]
  Kd: 8.8 µM
[14]
  Kd: 1.4 µM
[15]
  Kd: 2.8 µM
[16]
  Kd: 0.0018 µM
[17]
  Kd: 1.3 µM
[18]
  AUC(0-inf): 490 ng·h/mL
[19]
  Kd: 2.6 µM
[20]
  fraction unbound: 0.05
[21]
  Kd: 0.62 µM
[22]
  clearance: 4.6 mL/min/kg
[23]
  Kd: 1.5 µM
[24]
  Kd: 0.62 µM
[25]
  Cmax: 91 ng/mL
[26]
  Kd: 0.31 µM
[27]
  Kd: 0.87 µM
[28]
  Kd: 2.7 µM
[29]
  Kd: 4 µM
[30]
  AUC(0-inf): 1850 ng·h/mL
[31]
  Kd: 0.013 µM
[32]
  Kd: 1.3 µM
[33]
  Kd: 0.00075 µM
[34]
  Papp A→B at 10 µM: 0.2 ×10⁻⁶ cm/s
[35]
  Kd: 0.33 µM
[36]
  Kd: 0.45 µM
[37]
  microsomal CLint: 30 µL/min/mg
[38]
  Kd: 0.38 µM
[39]
  Kd: 11 µM
[40]
  Cmax: 3680 ng/mL
[41]
  Kd: 0.12 µM
[42]
  Kd: 6.8 µM
[43]
  microsomal CLint: 30 µL/min/mg
[44]
  Kd: 0.44 µM
[45]
  Kd: 1.9 µM
[46]
  Kd: 2.7 µM
[47]
  Kd: 2.1 µM

## O[C@H]1CC[C@H](Nc2nccc(-c3n[nH]c4ccccc34)n2)CC1
[48]
  inhibition: 93%
[49]
  inhibition: 85%
[50]
  inhibition: < 50%
